Experimental data taken from ChEMBL document CHEMBL1122774, “Tri- and tetrapeptide analogues of kinins as potential renal vasodilators” (J Med Chem, 1984).
Square brackets hold non-standard residues; d marks the D form. Peptide text beside a SMILES is read from it. * marks the point of attachment. ξ: configuration not given here. Butanoyl(4-(4-HOPh)) = O=C(CCCc1ccc(O)cc1)*; ξαMeY = CC(N)(Cc1ccc(O)cc1)C(=O)O; pNA = O=[N+]([O-])c1ccc(N*)cc1; ξαMeF = CC(N)(Cc1ccccc1)C(=O)O; Bz = O=C(c1ccccc1)*

Tests used:
[1] = system: Canis familiaris; assay: In vivo percent change in canine renal blood flow (RBF) at 300 ug/Kg/min.; assay type: functional, Canis lupus familiaris, Kidney
How it was run: (§1)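 Primary screen in anesthetized dogs (7-17 kg). Drug infused separately at 3, 30 and 300 µg/(kg min), each infusion lasting 5 min, at about 15-min intervals. Read-outs are renal blood flow, mean arterial blood pressure, heart rate, and RVR (MABP / mean RBF), as percent change. Significance thresholds are defined per number of dogs; n = 1-3 dogs.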

[2] = system: Canis familiaris; assay: In vivo percent change in canine mean arterial blood pressure (MABP) at 3 ug/Kg/min.; assay type: functional, Canis lupus familiaris; how it was run: as §1
[3] = system: Canis familiaris; assay: Renal vasodilator activity in anesthetized dogs and percent change in renal vascular resistance (RVR) was determined at 30 ug/Kg/min; assay type: functional, Canis lupus familiaris; how it was run: as §1
[4] = system: Canis familiaris; assay: In vivo percent change in canine mean arterial blood pressure (MABP) at 300 ug/Kg/min.; assay type: functional, Canis lupus familiaris; how it was run: as §1
[5] = system: Canis familiaris; assay: In vivo percent change in canine renal blood flow (RBF) at 30 ug/Kg/min.; assay type: functional, Canis lupus familiaris, Kidney; how it was run: as §1
[6] = system: Canis familiaris; assay: In vivo percent change in canine heart rate at 3 ug/Kg/min.; assay type: functional, Canis lupus familiaris; how it was run: as §1
[7] = system: Canis familiaris; assay: In vivo percent change in canine renal blood flow (RBF) at 3 ug/Kg/min.; assay type: functional, Canis lupus familiaris, Kidney; how it was run: as §1
[8] = system: Canis familiaris; assay: In vivo percent change in canine mean arterial blood pressure (MABP) at 30 ug/Kg/min.; assay type: functional, Canis lupus familiaris; how it was run: as §1
[9] = system: Canis familiaris; assay: In vivo percent change in canine renal vascular resistance (RVR) at 300 ug/Kg/min.; assay type: functional, Canis lupus familiaris; how it was run: as §1
[10] = system: Canis familiaris; assay: In vivo percent change in canine renal vascular resistance (RVR) at 3 ug/Kg/min.; assay type: functional, Canis lupus familiaris; how it was run: as §1
[11] = system: Canis familiaris; assay: In vivo percent change in canine heart rate at 30 ug/Kg/min.; assay type: functional, Canis lupus familiaris; how it was run: as §1
[12] = system: Canis familiaris; assay: In vivo percent change in canine heart rate at 300 ug/Kg/min.; assay type: functional, Canis lupus familiaris; how it was run: as §1
[13] = system: Canis familiaris; assay: In vivo percent change in renal blood flow at 30 ug/Kg/min.; assay type: functional, Canis lupus familiaris, Kidney; how it was run: as §1
[14] = Average max percent decrease in RVR (renal vascular resistance) was determined.
How it was run: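 Secondary protocol in anesthetized dogs. Drug given as iv infusion at progressively increasing rates, each dose level for 5 min. The maximum effect is taken as the largest percent decrease in renal vascular resistance (RVR) reached with the compound. RVR is calculated as mean arterial blood pressure / mean renal blood flow.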

[15] = system: Canis familiaris; assay: In vivo percent change in canine renal vascular resistance (RVR) at 30 ug/Kg/min.; assay type: functional, Canis lupus familiaris; how it was run: as §1
[16] = system: Canis familiaris; assay: Renal vasodilator activity in anesthetized dogs and percent change in mean arterial blood pressure (MABP) was determined at 300 ug/kg min; assay type: functional, Canis lupus familiaris; how it was run: as §1
[17] = system: Canis familiaris; assay: Renal vasodilator activity in anesthetized dogs and percent change in renal vascular resistance (RVR) was determined at 300 ug/kg min; assay type: functional, Canis lupus familiaris; how it was run: as §1
[18] = system: Canis familiaris; assay: Renal vasodilator activity in anesthetized dogs and percent change in renal blood flow (RBF) was determined at 300 ug/kg min; assay type: functional, Canis lupus familiaris, Kidney; how it was run: as §1
[19] = system: Canis familiaris; assay: Compound was evaluated for renal vasodilator activity and represented as ED15 (intravenous administration); assay type: functional; details: Canis lupus familiaris
How it was run: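 Secondary protocol in anesthetized dogs with iv infusion at progressively increasing rates, each level infused 5 min. Potency is the cumulative dose (µg/kg) that lowered renal vascular resistance (MABP / mean RBF) by 15%. Minimum change needed for significance (p = 0.95) is 16% for RVR.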

[20] = system: Canis familiaris; assay: Renal vasodilator activity in anesthetized dogs and percent change in mean arterial blood pressure (MABP) was determined at 3 ug/kg min; assay type: functional, Canis lupus familiaris; how it was run: as §1
[21] = system: Canis familiaris; assay: Renal vasodilator activity in anesthetized dogs and percent change in renal blood flow (RBF) was determined at 3 ug/kg min; assay type: functional, Canis lupus familiaris, Kidney; how it was run: as §1
[22] = system: Canis familiaris; assay: Renal vasodilator activity in anesthetized dogs and percent change in renal vascular resistance (RVR) was determined at 30 ug/kg min; assay type: functional, Canis lupus familiaris; how it was run: as §1
[23] = system: Canis familiaris; assay: Renal vasodilator activity in anesthetized dogs and percent change in renal blood flow (RBF) was determined at 30 ug/kg min; assay type: functional, Canis lupus familiaris, Kidney; how it was run: as §1
[24] = system: Canis familiaris; assay: Renal vasodilator activity in anesthetized dogs and percent change in heart rate (HR) was determined at 30 ug/kg min; assay type: functional, Canis lupus familiaris; how it was run: as §1
[25] = system: Canis familiaris; assay: Renal vasodilator activity in anesthetized dogs and percent change in heart rate (HR) was determined at 300 ug/kg min; assay type: functional, Canis lupus familiaris; how it was run: as §1
[26] = system: Canis familiaris; assay: Renal vasodilator activity in anesthetized dogs and percent change in heart rate (HR) was determined at 3 ug/kg min; assay type: functional, Canis lupus familiaris; how it was run: as §1
[27] = Ratio of ED30 of iliac vascular resistant (IVR) to the ED15 of RVR (renal vascular resistance); assay type: functional
How it was run: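 Anesthetized dogs in the secondary cumulative-infusion protocol, each dose level 5 min. Selectivity ratio is the dose giving a 30% change in iliac vascular resistance divided by the RVR ED15, the cumulative dose decreasing renal vascular resistance by 15%.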

[28] = system: Canis familiaris; assay: Renal vasodilator activity in anesthetized dogs and percent change in renal vascular resistance (RVR) was determined at 3 ug/kg min; assay type: functional, Canis lupus familiaris; how it was run: as §1
[29] = system: Canis familiaris; assay: Renal vasodilator activity in anesthetized dogs and percent change in mean arterial blood pressure (MABP) was determined at 30 ug/kg min; assay type: functional, Canis lupus familiaris; how it was run: as §1

Row | Molecule | Change [1] [%] | Change [2] [%] | Change [3] [%] | Change [4] [%] | Change [6] [%] | Change [7] [%] | Change [8] [%] | Change [9] [%] | Change [10] [%] | Change [11] [%] | Change [12] [%] | Change [13] [%] | Decrease [14] [%] | other results
1 | O=C(NCC(=O)N1CCC[C@H]1C(=O)O)[C@H](Cc1ccccc1)NC(=O)[C@@H]1CCCN1C(=O)CCCc1ccc(O)cc1 ({Butanoyl(4-(4-HOPh))}-PFGP-OH) | 7 | -2 | 74.5 | -1.5 | -2.5 | 2.5 | -1 | -8.5 | -4.5 | -1.5 | 1.5 | – | – | Change [5]: -43%
2 | N=C(N)NCCC[C@H](NC(=O)[C@@H]1Cc2ccccc2CN1C(=O)CCCc1ccc(O)cc1)C(=O)O | -12 | -1 | -1 | -2 | 1 | 7 | 1 | 11 | -6 | 0 | 0 | 2 | – | –
3 | CC(Cc1ccc(O)cc1)(NC(=O)[C@@H]1CCCN1C(=O)CCCc1ccc(O)cc1)C(=O)NCC(=O)N1CCC[C@H]1C(=O)O (stereo partly drawn) ({Butanoyl(4-(4-HOPh))}-P[ξαMeY]GP-OH) | 9 | -2 | -0.5 | 3 | -7 | 4 | 1 | -5.9 | -6 | 0 | -1.5 | 0.5 | 13 | –
4 | CC(CN[C@@H](CCCN=C(N)N)C(=O)O)(Cc1ccccc1)NC(=O)[C@@H]1CCCN1 (stereo partly drawn) | 7 | 1 | – | -5 | 0 | 0 | 1 | -11 | 1 | 4 | -7 | 8 | – | Change [15]: -6%
5 | CC(Cc1ccc(O)cc1)(NC(=O)[C@@H]1CCCN1C(=O)CCCc1ccc(O)cc1)C(=O)NCCCN.Cl (stereo partly drawn) | 10 | -2 | -3 | 0 | 1.5 | 8.5 | 1 | 8.5 | -9.5 | 4 | 3.5 | 3.5 | – | –
6 | H-RPPGFSPFR-OH [BRADYKININ] | – | – | – | – | – | – | – | – | – | – | – | – | 67 | –
7 | H-FSPFR-OH | – | – | – | – | – | – | – | – | – | – | – | – | 21 | –
8 | Cl.Cl.NCCCNC(=O)[C@H](Cc1ccccc1)NC(=O)[C@@H]1CCCN1 | 6.5 | -0.5 | – | -3.5 | -1.5 | 3.5 | 0 | -9 | -3 | -1 | -1 | – | – | Change [5]: 5%; Change [15]: -5%
9 | CC(Cc1ccccc1)(NC(=O)[C@@H]1CCCN1C(=O)CCCc1ccc(O)cc1)C(=O)NCCCCCC(=O)O (stereo partly drawn) | 5 | 0 | 5 | 1 | -4 | 1 | 2 | -4 | -1 | -2 | -6 | -4 | – | –
10 | N=C(N)NCCC[C@H](NC(=O)[C@H](Cc1ccccc1)NC(=O)[C@@H]1CCCN1C(=O)c1ccccc1)C(=O)Nc1ccc([N+](=O)[O-])cc1 (Bz-Pro-Phe-Arg-pNA) | – | – | – | – | – | – | – | – | – | – | – | – | 20 | Change [16]: -26.6%; Change [17]: -38.7%; Change [18]: 27%; ED15 [19]: 0.297 mg/kg; Change [20]: 1.2%; Change [21]: 1.9%; Change [22]: -3%; Change [23]: 4.8%; Change [24]: -3%; Change [25]: -10%; Change [26]: 0%; Ratio [27]: > 20; Change [28]: 0%; Change [29]: 1.5%
11 | Cl.NCCCNC(=O)[C@H](Cc1ccccc1)NC(=O)[C@@H]1CCCN1C(=O)CCCc1ccccc1 | 6.5 | 0 | -3.8 | -2.7 | 0 | 0 | 0 | -8.9 | 0 | 0 | -5.3 | – | – | Change [5]: 5%
12 | CC(Cc1ccccc1)(NC(=O)[C@@H]1CCCN1C(=O)c1ccccc1)C(=O)N1CCC[C@H]1C(=O)O (stereo partly drawn) (Bz-Pro-[ξαMeF]-Pro-OH) | 0 | 0 | – | -4 | 3 | 4 | -5 | -4 | -4 | -6 | 0 | 0 | – | Change [15]: -5%
13 | O=C(NCC(=O)N1CCC[C@H]1C(=O)O)[C@@H](Cc1ccccc1)NC(=O)[C@@H]1CCCN1C(=O)CCCc1ccc(O)cc1 ({Butanoyl(4-(4-HOPh))}-P[dF]GP-OH) | -1 | 0 | -1 | -1 | 1 | 2 | -1 | -1 | -2 | -2 | -1 | 0 | – | –
